High-throughput results (PubChem BioAssay)
An excerpt weighted towards active compounds, which were near 3.8% of everything screened.
MC4R ag barr: MC4R agonists recruiting beta-arrestin, primary screen, cell-based, luminescence, agonist arm of biased-ligand search | Melanocortin receptor 4 (Homo sapiens), P32245 | U2OS MC4R beta-arrestin complementation; percent of melanotan II response, DMSO zero | AID 540308, 2011 | activation, % at 8.9 µM | hit rate 0.98% among 360,000;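 active means activation above a per-plate cutoff, the mean activation of sample wells on that plate plus 3 SD, cut at about 8% in these data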
Beta cell apopt: inhibitors of cytokine-induced beta cell apoptosis, primary screen, luminescence. INS-1E cytokine-induced death, ATP luminescence, 48 h; percent of positive-control rescue, neutral wells zero. protection from apoptosis, % (concentration not given with the values). hit rate 0.8% among 300,000;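 active means Every replicate reaches about 75%, or at least half do and their mean reaches it too, limit read from the data; inconclusive means At least half of replicates reach the limit but their mean does not; inactive means Under half of replicates reach the limit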;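 further: higher means more ATP so stronger rescue from cytokine killing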
TMEM16A act: TMEM16A chloride channel activators or potentiators, primary screen, cell-based, HTS; HEK293 TMEM16A/YFP-H148Q/I152L, iodide quench fluorescence; stronger effect = lower value; B-score at 10 µM; hit rate 0.3% among 340,000; AID 623877, 2012;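 active means fluorescence-ratio B-score plate-corrected deviation score at least 3 library SD below zero, with starting fluorescence score within 5 deviations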;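 further: channel opened by trigger with iodide after compound preincubation; score built on the fluorescence ratio of max minus min over baseline; more negative score means more quench and so TMEM16A activation or potentiation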
Target sequence (Q8BHY3 whole entry, looked up): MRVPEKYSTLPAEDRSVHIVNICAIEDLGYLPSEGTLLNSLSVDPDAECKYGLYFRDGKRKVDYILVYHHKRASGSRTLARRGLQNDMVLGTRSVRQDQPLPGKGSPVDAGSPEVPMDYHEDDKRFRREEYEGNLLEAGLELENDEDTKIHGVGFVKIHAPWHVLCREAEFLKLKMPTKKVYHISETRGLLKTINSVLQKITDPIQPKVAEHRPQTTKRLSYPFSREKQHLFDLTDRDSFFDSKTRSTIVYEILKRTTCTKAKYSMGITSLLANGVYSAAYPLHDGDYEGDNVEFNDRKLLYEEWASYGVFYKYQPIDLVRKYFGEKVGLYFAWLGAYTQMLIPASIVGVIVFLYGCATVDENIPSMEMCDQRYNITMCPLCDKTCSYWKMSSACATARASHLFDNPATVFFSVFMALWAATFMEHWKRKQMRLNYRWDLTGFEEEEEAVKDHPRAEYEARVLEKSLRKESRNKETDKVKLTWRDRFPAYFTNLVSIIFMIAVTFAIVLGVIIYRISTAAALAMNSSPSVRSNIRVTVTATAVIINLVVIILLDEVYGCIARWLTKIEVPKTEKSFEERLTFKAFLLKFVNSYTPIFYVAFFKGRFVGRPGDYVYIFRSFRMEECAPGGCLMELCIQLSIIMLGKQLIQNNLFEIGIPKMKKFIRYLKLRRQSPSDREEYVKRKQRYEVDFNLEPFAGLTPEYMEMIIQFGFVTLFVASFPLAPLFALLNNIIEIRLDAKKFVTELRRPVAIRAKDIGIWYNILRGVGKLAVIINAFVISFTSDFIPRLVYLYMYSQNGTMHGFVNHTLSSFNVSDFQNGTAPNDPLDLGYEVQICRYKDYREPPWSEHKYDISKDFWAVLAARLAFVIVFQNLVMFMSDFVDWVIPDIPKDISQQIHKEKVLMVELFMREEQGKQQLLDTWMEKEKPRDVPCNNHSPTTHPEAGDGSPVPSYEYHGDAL
CSC inhib: cancer stem cell viability inhibitors, primary screen, luminescence | cancer stem cell-like cells viability | inhibition, % at 7.5 µM | hit rate 1.1% among 300,000 | AID 2717, 2010; in the data active means inhibition above about 75%; inconclusive means no clear call, values can overlap the other calls; tested in HMLE shEcad cells
MC4R antagonist: MC4R antagonists of cAMP signaling, primary screen, cell-based, TR-FRET, antagonist arm of biased-ligand search; MC4R-expressing cells, MTII-stimulated cAMP, LANCE TR-FRET; inhibition, % at 6.5 µM; hit rate 0.48% among 360,000;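 active means inhibition above its plate's cutoff, the mean of tested wells on that plate plus 3 SD, cut at about 29% in these data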
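Assay system: U2OS cells stably expressing human melanocortin 4 receptor (MC4R) / Dosing: 6.5 µM / Timing: compound 30 min, challenge 1 h, detection 1 h / Measured by: Eu-cAMP/anti-cAMP TR-FRET, emission 671 nm / Replicates: singlicate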
ANO1 block: TMEM16A chloride channel inhibitors, primary screen, cell-based, HTS | Anoctamin-1 (Mus musculus), Q8BHY3 | AID 588511, 2011 | HEK293 TMEM16A/YFP iodide influx fluorescence, ionomycin | hit rate 1.2% among 310,000 | normalized B-score (activity score, 25-100; higher = stronger inhibition) at 10 µM;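 active means ratio plate-corrected score three or more library SD toward inhibition, starting fluorescence score within five deviations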;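 further: score derived from kinetic fluorescence span divided by baseline fluorescence per well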
MC4R barr conf: MC4R beta-arrestin agonists, retest, confirmation, cell-based, luminescence, U2OS. shares compounds with MC4R ag barr. U2OS MC4R beta-arrestin recruitment; scaled DMSO 0%, Melanotan II 100%. AID 602192, 2012. hit rate 31% among 2,400. activation, % at 8.9 µM;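 active means mean activation across replicates above the hit cutoff set in the earlier primary screen, cut at about 8% in these data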
MOR-DOR barr ag: agonists of MOR-DOR heterodimerization, counter-screen for MC4R biased agonist project, cell-based, luminescence; U2OS PathHunter beta-arrestin, beta-gal luminescence; percent of deltorphin B response, DMSO zero; shares compounds with MC4R ag barr; hit rate 5.8% among 2,400; activation, % at 9.2 µM;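 active means mean activation across replicates exceeds the hit threshold derived in the earlier primary screen, cut at about 18% in these data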
Each line names hits and unclear results; the compound was inactive in the other large screens (follow-up assays come after a bar, where shown).

OC1c2cc(Cl)cc(Cl)c2N=C2CCCN21 (centres undefined)	none (no result: Beta cell apopt, TMEM16A act, CSC inhib, ANO1 block)
Cc1cccc(Oc2nccc(C(F)(F)F)c2C(=O)Nc2ccc(F)cc2F)c1	MC4R ag barr 20 | MC4R barr conf inactive | MOR-DOR barr ag inactive
Cc1ccc(CSc2nnc(Nc3ccc(C)cc3)s2)cc1	MC4R ag barr 19 | MC4R barr conf inactive | MOR-DOR barr ag inactive
CCC(=O)NC(C)c1cc(Cl)c2cccnc2c1O (centres undefined)	none (no result: ANO1 block)
CCc1nnc(NC(=O)c2cccc(S(=O)(=O)N(C)c3ccccc3)c2)s1	none
Cc1cc(/C=N/n2cnnc2)c(C)n1-c1ccc(Cl)cc1	none
COc1ccc(/C=C/C(=O)Oc2ccc(/C=N/NC(=O)c3ccccc3)cc2)cc1OC	MC4R ag barr 23 | MC4R barr conf inactive | MOR-DOR barr ag 22
O=C(CN1CCCCCCC1)Nc1cc(Cl)cc(Cl)c1	MC4R ag barr 14 | MC4R barr conf inactive | MOR-DOR barr ag inactive
COc1cc(/C=C2/CC/C(=C/c3ccc(O)c(OC)c3)C2=O)ccc1O	MC4R ag barr 55, TMEM16A act -13 | MC4R barr conf 32 | MOR-DOR barr ag 18
Cc1ccc(-c2nnc(OCc3cccnc3)c3ccccc23)cc1	none
Cc1cc(-c2nnc(SCC(=O)Nc3nc(-c4ccccc4)cs3)o2)no1	none
COc1cccc(/C=C2/SC(=S)N(CCCC(=O)Nc3ccc(O)cc3)C2=O)c1	MC4R ag barr 9.9 | MC4R barr conf 20 | MOR-DOR barr ag inactive
CCCOc1ccc(C(=O)O/N=C(\CC)c2ccc(C)cc2)cc1	none
COc1cccc(/C=N/NC(=O)C(=O)Nc2ccccc2OC(F)(F)C(F)F)c1	MC4R ag barr 16 | MC4R barr conf inactive | MOR-DOR barr ag inactive
CCOC(=O)c1c(CSC(=N)N)n(C)c2cc(Br)c(OC(C)=O)cc12	none
Cc1ccc(/C=C/C(=O)Nc2cc(C)on2)cc1	MC4R ag barr 18.7 (no result: Beta cell apopt) | MC4R barr conf inactive | MOR-DOR barr ag inactive
COc1ccccc1CNC(=O)CNC(=O)c1sc2ccccc2c1Cl	none (no result: Beta cell apopt)
O=C(COC(=O)c1ccc2ccccc2c1)Nc1ncc(C(F)(F)F)cc1Cl	MC4R ag barr 10 | MC4R barr conf inactive | MOR-DOR barr ag inactive
O=C(CN1c2ccccc2Sc2ccccc21)NNC(=O)Nc1ccc(Cl)c(Cl)c1	MC4R ag barr 23, CSC inhib 101 (no result: Beta cell apopt) | MC4R barr conf inactive | MOR-DOR barr ag inactive
COc1ccc(OC)c(NC(=O)c2cc(-c3cc(C)ccc3O)n[nH]2)c1	MC4R ag barr 10 | MC4R barr conf inactive | MOR-DOR barr ag inactive
Cc1occc1C(=O)Nc1nnc(-c2cccs2)s1	MC4R ag barr 13 | MC4R barr conf inactive | MOR-DOR barr ag inactive
CCOC(=O)C1=C(c2ccccc2)Nc2ncnn2C1c1ccc(C(=O)O)cc1 (centres undefined)	none
O=C(Nc1ccc([N+](=O)[O-])cc1Cl)c1cccc([N+](=O)[O-])c1	MC4R ag barr 12.5 (no result: Beta cell apopt, TMEM16A act, CSC inhib, ANO1 block) | MC4R barr conf inactive | MOR-DOR barr ag inactive
COC(=O)CSc1nnc([C@H](Cc2ccccc2)NC(=O)OC(C)(C)C)o1	none
CCOc1ccccc1CNC(=O)C1CCCN(c2nnc(C)c3c(C)n(-c4ccccc4)nc23)C1 (centres undefined)	none
Cc1ccc2sc(N(CCCN(C)C)C(=O)c3nc4ccccc4s3)nc2c1C	MC4R ag barr 40 | MC4R barr conf 26 | MOR-DOR barr ag 31
CC1(C(=O)NCc2ccc(C(F)(F)F)cc2)CCN1Cc1ccccc1OC(F)F (centres undefined)	none (no result: Beta cell apopt, TMEM16A act, CSC inhib, ANO1 block)
O=C(c1ccccc1)c1c[nH]c2ccccc12	none
O=C(O)c1ccc(Sc2nnc(-c3cccc(Br)c3)o2)c([N+](=O)[O-])c1	none
CN1CCc2c(sc(NC(=O)c3ccc(S(=O)(=O)N4CCCC4)cc3)c2C(N)=O)C1	none
CC1(C)CC(=O)C=C(c2n[nH]nc2C2CC2)C1	none (no result: Beta cell apopt, TMEM16A act, CSC inhib, ANO1 block)
O=C(COC(=O)/C=C/c1cccc(C(F)(F)F)c1)NC(=O)NCc1ccco1	MC4R ag barr 15 (no result: ANO1 block) | MC4R barr conf inactive | MOR-DOR barr ag inactive
O=C(NC(=S)Nc1ccc(S(=O)(=O)N2CCCCC2)cc1)c1cccs1	MC4R ag barr 13 | MC4R barr conf inactive | MOR-DOR barr ag inactive
CCN(C[C@H]1N[C@@](C)(C(=O)OC)[C@H]2C(=O)N(Cc3ccccc3)C(=O)[C@@H]12)C(=O)c1ccc(C)cc1	none (no result: Beta cell apopt, TMEM16A act, CSC inhib, ANO1 block)
O=C(c1ccc([N+](=O)[O-])cc1)N1CCOCC1	none (no result: Beta cell apopt, CSC inhib, ANO1 block)
C/C(=N\Nc1ccc(S(N)(=O)=O)cc1[N+](=O)[O-])c1ccc2c(c1)OCO2	MC4R ag barr 13 (no result: Beta cell apopt, CSC inhib, ANO1 block) | MC4R barr conf inactive | MOR-DOR barr ag inactive
C#CCn1c2ccccc2c2nc3ccccc3nc21	MC4R ag barr 10.7 | MC4R barr conf inactive | MOR-DOR barr ag inactive
COc1ccc(OC)c(C(=O)CSc2nnc(C3CC3)n2C2CC2)c1	none (no result: Beta cell apopt, TMEM16A act, CSC inhib, ANO1 block)
O=[N+]([O-])c1cccc(-c2csc(N/N=C/c3cccc(O)c3)n2)c1	MC4R ag barr 11, CSC inhib 87 | MC4R barr conf 9.8 | MOR-DOR barr ag inactive
CN(CC(CC(=O)Nc1nncs1)c1ccccc1)S(=O)(=O)c1ccccc1 (centres undefined)	none
Cc1ccc(NC(=S)NNc2ncc(C(F)(F)F)cc2Cl)c(C)c1	none
Cc1cccc(NS(=O)(=O)c2cn(C)c(=O)n(C)c2=O)c1C	none
CC(=O)c1sc2nc(-c3cccs3)ccc2c1N	none
CCOC(=O)C1(C)CCN1C(=O)CSc1ccccc1 (centres undefined)	none (no result: Beta cell apopt, TMEM16A act, CSC inhib, ANO1 block)
Cc1onc(-c2ccccc2Cl)c1C(=O)NC(=S)NCC(=O)c1ccccc1	MC4R ag barr 19.0, TMEM16A act -9.01 | MC4R barr conf inactive | MOR-DOR barr ag inactive
CCN(CC)C(=O)c1nc[nH]c1C(=O)N1CCC(C)CC1	none (no result: CSC inhib, ANO1 block)
NNC(=O)c1cc2nc(-c3cccs3)cc(C(F)(F)F)n2n1	none
